Experimental data as given in ChEMBL document CHEMBL1133693, “Peptide and peptide mimetic inhibitors of antigen presentation by HLA-DR class II MHC molecules. Design, structure-activity relationships, and X-ray crystal structures” (J Med Chem, 2000).
Starred links: 1 amine or outer side, 2 acyl side, 3 side chain; linkers in the order of their positions; H or OH if unused. Non-standard residues stand in square brackets, D forms with d. Residues, ends and D or L forms follow the SMILES beside them. *: point of attachment. X11 = O=C([C@H](N[*:1])[C@H](O)[C@@H](O)[C@@H](O)CO)[*:2]; X3 = O=C([C@@H](N[*:1])[C@H](O)[C@H](O)[C@@H](O)CO)[*:2]; X4 = O=C([C@H](CC1CC2CCC1CC2)N[*:1])[*:2]; X5 = CC1CCC(C[C@@H](N[*:1])C(=O)[*:2])CC1; X6 = CC1CCC(C[C@H](N[*:1])C(=O)[*:2])CC1; Phe(3-F) = N[C@@H](Cc1cccc(F)c1)C(=O)O; Phe(3-I) = N[C@@H](Cc1cccc(I)c1)C(=O)O; NMeCha = CN[C@@H](CC1CCCCC1)C(=O)O; NMeR = CN[C@@H](CCCNC(=N)N)C(=O)O; Cha = N[C@@H](CC1CCCCC1)C(=O)O; NMeM = CN[C@@H](CCSC)C(=O)O; NMeS = CN[C@@H](CO)C(=O)O; NHCH(CH2OH)2 = OCC(CO)N*; NMeA = CN[C@@H](C)C(=O)O; Nle = CCCC[C@H](N)C(=O)O; NHCH2CH2OH = OCCN*

Legend:
[1] = Mean relative potency is the ratio of potencies of 'Ac-(Cha)RAMASL-NH2' and compound, to inhibit MHC class II DRB1*0101
Summary of the method: (§1)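 Scintillation proximity competition assay. Test compounds competed against the radioligand, and bound counts were read by scintillation. Ac-(Cha)RAMASL-NH2 was run as standard competitor in every run. Potency is the ratio of standard IC50 to compound IC50.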

[2] = Mean relative potency is the ratio of potencies of 'Ac-(Cha)RAMASL-NH2' and compound, to inhibit MHC class II DRB1*0401; summary of the method: as §1

Row | Structure (SMILES) | Mean relative potency [1] | Mean relative potency [2]
1 | CC[C@@H](C)[C@H](NC(=O)[C@H](C)NC(=O)[C@H](CCCN=C(N)N)NC(=O)[C@H](CC1CCCCC1)NC(C)=O)C(=O)N[C@@H](C)C(=O)N[C@@H](CO)C(=O)N[C@@H](CC(C)C)C(N)=O | 0.36 | 1.01
2 | CSCC[C@H](NC(=O)[C@H](C)NC(=O)[C@H](CCCN=C(N)N)NC(=O)[C@@H](CC1CC2CCC1C2)NC(C)=O)C(=O)N[C@@H](C)C(=O)N[C@@H](CO)C(=O)N[C@@H](CC(C)C)C(N)=O (stereo not given in full) | 1.31 | 1.53
3 | CSCC[C@H](NC(=O)[C@H](C)NC(=O)[C@H](CCCN=C(N)N)NC(=O)[C@H](CC1CCCCC1)NC(C)=O)C(=O)N1CCCC[C@@H]1C(=O)N[C@@H](CO)C(=O)N[C@@H](CC(C)C)C(N)=O | 0.55 | 1.08
4 | CSCC[C@H](NC(=O)[C@H](C)NC(=O)[C@H](CCCN=C(N)N)NC(=O)[C@H](CC1CCCCC1)NC(C)=O)C(=O)N1CCC[C@@H]1C(=O)N[C@@H](CO)C(=O)N[C@@H](CC(C)C)C(N)=O | 1.37 | 0.7
5 | CSCC[C@H](NC(=O)[C@H](C)NC(=O)[C@H](CCCN=C(N)N)NC(=O)[C@H](CC1CCCCC1)NC(C)=O)C(=O)N[C@H](C)C(=O)N[C@@H](CO)C(=O)N[C@@H](CC(C)C)C(=O)N(C)C | 1.4 | 1.6
6 | CSCC[C@H](NC(=O)[C@H](C)NC(=O)[C@H](CCCN=C(N)N)NC(=O)[C@H](CC1CCCCC1)NC(C)=O)C(=O)N[C@H](C)C(=O)N[C@@H](CO)C(=O)N[C@H](C(N)=O)C(C)(C)C | 1.64 | 1.46
7 | CC(=O)N[C@@H](CC1CCCCC1)C(=O)N[C@@H](CCCN=C(N)N)C(=O)N[C@@H](C)C(=O)N[C@@H](CC(C)C)C(=O)N[C@@H](C)C(=O)N[C@@H](CO)C(=O)N[C@@H](CC(C)C)C(N)=O (Ac-[Cha]RALASL-NH2) | 0.55 | 0.54
8 | CSCC[C@H](NC(=O)[C@H](C)NC(=O)[C@H](CCCN=C(N)N)NC(=O)[C@H](CC1CCCCC1)NC(C)=O)C(=O)N[C@@H](C)C(=O)N(C)[C@@H](CO)C(=O)N[C@@H](CC(C)C)C(N)=O (Ac-[Cha]RAMA[NMeS]L-NH2) | 0.5 | 0.97
9 | CSCC[C@@H](C(=O)N[C@@H](C)C(=O)N[C@@H](CO)C(=O)N[C@@H](CC(C)C)C(N)=O)N(C)C(=O)[C@H](C)NC(=O)[C@H](CCCN=C(N)N)NC(=O)[C@H](CC1CCCCC1)NC(C)=O (Ac-[Cha]RA[NMeM]ASL-NH2) | 0.046 | 0.005
10 | CCCC[C@H](NC(=O)[C@H](C)NC(=O)[C@H](CCCN=C(N)N)NC(=O)[C@H](CC1CCCCC1)NC(C)=O)C(=O)N[C@@H](C)C(=O)N[C@@H](CO)C(=O)N[C@@H](CC(C)C)C(N)=O (Ac-[Cha]RA[Nle]ASL-NH2) | 0.77 | 0.4
11 | CSCC[C@H](NC(=O)[C@H](CCSC)NC(=O)[C@H](CCCN=C(N)N)NC(=O)[C@H](CC1CCCCC1)NC(C)=O)C(=O)N[C@@H](C)C(N)=O (Ac-[Cha]RMMA-NH2) | 0.59 | 0.15
12 | CSCC[C@H](NC(=O)[C@H](CCSC)NC(=O)[C@H](CCCN=C(N)N)NC(=O)[C@H](CC1CCCCC1)NC(C)=O)C(=O)N[C@@H](C)C(=O)NCCO (Ac-[Cha]RMMA-NHCH2CH2OH) | 0.33 | 1.04
13 | CSCC[C@H](NC(=O)[C@H](CCSC)NC(=O)[C@H](CCCN=C(N)N)NC(=O)[C@H](CC1CCCCC1)NC(C)=O)C(=O)N[C@@H](C)C(=O)NC(CO)CO (Ac-[Cha]RMMA-{NHCH(CH2OH)2}) | 0.68 | 1.55
14 | CSCC[C@H](NC(=O)[C@H](CCSC)NC(=O)[C@H](CCCN=C(N)N)NC(=O)[C@H](CC1CCCCC1)NC(C)=O)C(=O)N[C@@H](C)C(=O)N[C@@H](CO)C(N)=O (Ac-[Cha]RMMAS-NH2) | 1.38 | 0.85
15 | CSCC[C@H](NC(=O)[C@H](CCSC)NC(=O)[C@H](CCCN=C(N)N)NC(=O)[C@H](CC1CCCCC1)NC(C)=O)C(=O)N[C@@H](C)C(=O)N[C@@H](CO)C(=O)N[C@@H](CC(C)C)C(N)=O (Ac-[Cha]RMMASL-NH2) | 1.05 | 0.88
16 | CSCC[C@H](NC(=O)[C@H](CCCN=C(N)N)NC(=O)[C@H](CC1CCCCC1)NC(C)=O)C(=O)N[C@@H](CCSC)C(=O)N[C@H](C=O)[C@H](O)[C@H](O)[C@@H](O)CO (Ac-[Cha]RMM[X3]-aldehyde) | 0.12 | 0.16
17 | CSCC[C@H](NC(=O)[C@H](CCCN=C(N)N)NC(=O)[C@H](CC1CCCCC1)NC(C)=O)C(=O)N[C@@H](CCSC)C(=O)N[C@@H](C=O)[C@H](O)[C@@H](O)[C@@H](O)CO (Ac-[Cha]RMM[X11]-aldehyde) | 0.5 | 0.81
18 | CSCC[C@H](NC(=O)[C@H](C)N(C)C(=O)[C@H](CCCN=C(N)N)NC(=O)[C@H](CC1CCCCC1)NC(C)=O)C(=O)N[C@@H](C)C(=O)N[C@@H](CO)C(=O)N[C@@H](CC(C)C)C(N)=O (Ac-[Cha]R[NMeA]MASL-NH2) | 1.02 | 0.56
19 | CSCC[C@H](NC(=O)[C@H](C)NC(=O)[C@H](CCCN=C(N)N)N(C)C(=O)[C@H](CC1CCCCC1)NC(C)=O)C(=O)N[C@@H](C)C(=O)N[C@@H](CO)C(=O)N[C@@H](CC(C)C)C(N)=O (Ac-[Cha][NMeR]AMASL-NH2) | 0.001 | 0.001
20 | CSCC[C@H](NC(=O)[C@H](C)NC(=O)[C@H](CCCN=C(N)N)NC(=O)[C@H](CC1CCCCC1)N(C)C(C)=O)C(=O)N[C@@H](C)C(=O)N[C@@H](CO)C(=O)N[C@@H](CC(C)C)C(N)=O (Ac-[NMeCha]RAMASL-NH2) | 0.25 | 0.67
21 | CSCC[C@H](NC(=O)[C@H](C)NC(=O)[C@H](CCCN=C(N)N)NC(=O)[C@H](Cc1cccc(F)c1)NC(C)=O)C(=O)N[C@@H](C)C(=O)N[C@@H](CO)C(=O)N[C@@H](CC(C)C)C(N)=O (Ac-[Phe(3-F)]RAMASL-NH2) | 0.17 | 1.19
22 | CSCC[C@H](NC(=O)[C@H](C)NC(=O)[C@H](CCCN=C(N)N)NC(=O)[C@H](Cc1cccc(I)c1)NC(C)=O)C(=O)N[C@@H](C)C(=O)N[C@@H](CO)C(=O)N[C@@H](CC(C)C)C(N)=O (Ac-[Phe(3-I)]RAMASL-NH2) | 0.61 | 1.56
23 | CSCC[C@H](NC(=O)[C@H](C)NC(=O)[C@H](CCCN=C(N)N)NC(=O)[C@H](CC1CC2CCC1CC2)NC(C)=O)C(=O)N[C@@H](C)C(=O)N[C@@H](CO)C(=O)N[C@@H](CC(C)C)C(N)=O (stereo not given in full) (Ac-[X4]RAMASL-NH2) | 0.68 | 1.22
24 | CSCC[C@H](NC(=O)[C@H](C)NC(=O)[C@H](CCCN=C(N)N)NC(=O)[C@@H](CC1CCC(C)CC1)NC(C)=O)C(=O)N[C@@H](C)C(=O)N[C@@H](CO)C(=O)N[C@@H](CC(C)C)C(N)=O (stereo not given in full) (Ac-[X5]RAMASL-NH2) | 1.17 | 0.93
25 | CSCC[C@H](NC(=O)[C@H](C)NC(=O)[C@H](CCCN=C(N)N)NC(=O)[C@H](CC1CCC(C)CC1)NC(C)=O)C(=O)N[C@@H](C)C(=O)N[C@@H](CO)C(=O)N[C@@H](CC(C)C)C(N)=O (stereo not given in full) (Ac-[X6]RAMASL-NH2) | 1.37 | 1.71
